The target of test [1] is T1, C-C chemokine receptor type 1 (Homo sapiens, UniProt P32246).
T1 sequence (P32246 whole entry): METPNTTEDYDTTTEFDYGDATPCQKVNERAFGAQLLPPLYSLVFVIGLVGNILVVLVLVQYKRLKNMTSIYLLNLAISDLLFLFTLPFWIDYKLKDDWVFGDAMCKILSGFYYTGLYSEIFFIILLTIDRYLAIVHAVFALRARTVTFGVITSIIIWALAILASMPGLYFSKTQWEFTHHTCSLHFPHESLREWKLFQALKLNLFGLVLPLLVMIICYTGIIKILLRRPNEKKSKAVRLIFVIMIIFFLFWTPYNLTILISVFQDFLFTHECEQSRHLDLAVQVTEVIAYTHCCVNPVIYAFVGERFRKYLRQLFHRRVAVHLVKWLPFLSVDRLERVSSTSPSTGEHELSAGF
Nature of the test: Displacement of [125I]MIP1-alpha from human CCR1 receptor expressed in THP1 cells. The format is cell-based, THP-1. A digest of the protocol:
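THP-1 cells expressing CCR1, washed in PBS, at 5 × 10⁶/ml with compound or vehicle and 50 pM human [¹²⁵I]MIP-1α. Binding buffer: 50 mM Hepes pH 7.4, 5 mM MgCl₂, 1 mM CaCl₂, 0.5% BSA. Incubated 90 min at room temperature, then filtered on PEI-coated glass fibre and washed with buffer plus 0.5 M NaCl. Bound counts by scintillation. IC50, mean of triplicates in one experiment.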

The target of test [2] is T1, C-C chemokine receptor type 1. Kind of test: Antagonist activity at human CCR1 receptor expressed in THP1 cells assessed as human MIP-1-alpha-stimulated intracellular calcium level by FLIPR assay. The format is functional, cell-based, THP-1. A digest of the protocol:
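THP-1 cells in RPMI-1640 at 2 × 10⁶/ml, mixed 1:1 with calcium dye buffer, loaded 30 min at 37 °C with 2.5 mM probenecid. Cells spun down, resuspended in RPMI-1640 with 0.1% BSA and plated at 1.5 × 10⁵/well with or without compound. Stimulated with 5 nM human MIP-1α; intracellular Ca²⁺ change read by FLIPR. IC50, mean of at least two independent experiments.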
On the technique in general: Calcium flux is commonly read through the fluorescence of an indicator in the cells.

The next test concerns THP-1. Kind of test: Inhibition of CCL3-induced chemotaxis in human THP1 cells after 2 hrs. The format is functional, cell-based. To be noted: THP-1, 2 h. A digest of the protocol: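 Calcein-labelled THP-1 cells washed in RPMI-1640 and resuspended at 5 × 10⁶/ml. Preincubated 30 min at 37 °C with compound or DMSO, then placed above a 5 µm polycarbonate filter in a Boyden chamber. The lower wells held 0.5 nM human MIP-1α with or without compound. Chamber incubated 2 h at 37 °C.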

Test [3] is described as follows: Selectivity for human CCR1 receptor over CCR4 receptor.

These results are taken from ChEMBL document CHEMBL1143879, “Identification of novel series of human CCR1 antagonists” (Bioorg Med Chem Lett, 2008).

On to `O=S(=O)(c1ccccc1Br)N1CCC(N2CCC(O)(c3ccc(Cl)cc3)CC2)CC1`, for which the results for the IC50 (in test [1]; in test [2]; in the test on THP-1) were 90 nM, 90 nM and 42 nM, respectively. Moreover, the Selectivity ratio in test [3] was > 100.

For the compound `O=S(=O)(c1ccccc1Cl)N1CCC(N2CCC(O)(c3ccc(Cl)cc3)CC2)CC1`, the IC50 – broadly, the concentration at which inhibition is half-maximal – in test [1] amounted to 200 nM; in test [2], 130 nM; with THP-1, 183 nM.

For the compound `O=S(=O)(c1ccccc1)N1CCC(N2CCC(O)(c3ccc(Cl)cc3)CC2)CC1`, the IC50 in test [1] amounted to 1270 nM; in test [2] it was 1240 nM. Further, the Selectivity ratio in test [3] is > 100.

Turning to `Cc1cccc(Cl)c1S(=O)(=O)N1CCC[C@@H](N2CCC(O)(c3ccc(Cl)cc3)CC2)C1`, the values for the IC50 in test [1] and in test [2] were 390 nM and 270 nM, respectively.

In the case of `O=S(=O)(NCCCN1CCC(O)(c2ccc(Cl)cc2)CC1)c1ccc(C(F)(F)F)cc1`, the IC50 in test [1] amounted to 9400 nM; in test [2] it was 2200 nM.

As for `O=S(=O)(NCCCN1CCC(O)(c2ccc(Cl)cc2)CC1)c1ccccc1Br`, the IC50 came to 140 nM in test [1] and 170 nM in test [2].

On to `CC1(N2CCC(O)(c3ccc(Cl)cc3)CC2)CCN(S(=O)(=O)c2ccccc2Cl)CC1`, for which the IC50 in test [1] worked out at 5150 nM; in test [2] it was 2260 nM.

With `O=S(=O)(NCCCN1CCC(O)(c2ccc(Cl)cc2)CC1)c1ccccc1-c1ccccc1`, the IC50 in test [1] turned out to be 600 nM; in test [2], 84 nM; in the test on THP-1 it was 151 nM.

With `O=S(=O)(NCCCN1CCC(O)(c2ccc(Cl)cc2)CC1)c1ccc2ccccc2c1`, the IC50 in test [1] was found to be 1150 nM; in test [2], 520 nM.

Take `O=S(=O)(c1ccccc1Cl)N1CCC[C@H](N2CCC(O)(c3ccc(Cl)cc3)CC2)C1`: the half-inhibitory concentration (IC50) in test [1] was 1900 nM; in test [2] it was 2040 nM.

In the case of `O=S(=O)(NCCCN1CCC(O)(c2ccc(Cl)cc2)CC1)c1ccccc1-c1cccs1`, the IC50 in test [1] came out at 240 nM; in test [2], 230 nM; with THP-1 it was 296 nM. Further, the Selectivity ratio in test [3] is > 100.
